Here are results for three compounds from ChEMBL document CHEMBL1165905, “Synthesis of methyl-substituted xanthotoxol to clarify prooxidant effect of methyl on radical-induced oxidation of DNA” (Eur J Med Chem, 2010).

A short description of assay [1]: Antioxidant activity assessed as protection against Cu(2+)/[…]-induced DNA damage up to 180 mins by TBARS assay. The format is functional. A digest of the protocol: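 DNA (2.0 mg/mL), CuSO4 (5.0 mM) and GSH (3.0 mM) in phosphate buffer (6.1 mM Na2HPO4, 3.9 mM NaH2PO4). Compound added from DMSO at 0.2 mM final. Incubated at 37 °C, with three tubes removed every 30 min and stopped with EDTA (30.0 mM final). TBARS read in the n-butanol layer at 535 nm. Oxidative percentage = (A_x/A_0) × 100 at 150 min relative to control.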

Assay [2] is described as follows: Antioxidant activity against beta-carotene and linoleic acid assessed as inhibition of bleaching of beta-carotene at 13.3 uM measured up to 540 mins by autooxidation assay. Type of assay: functional. A digest of the protocol: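 β-Carotene–linoleic acid emulsion with compound at 13.3 μM. Bleaching of β-carotene by peroxyl radicals from linoleic acid autoxidation was followed as absorbance at 460 nm and plotted against time.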

A short description of assay [3]: Antioxidant activity assessed as protection against […]-induced oxidation of DNA at 80 uM up to 675 mins.
Assay [4] is described as follows: Antioxidant activity assessed as galvinoxyl radical scavenging activity measured up to 210 mins. The format is functional. The procedure, abridged:
(§1)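 Radical was dissolved in ethanol to about 1.00 absorbance: DPPH read at 517 nm, galvinoxyl at 428 nm. Compound in ethanol was added at 200 μM final and absorbance decay recorded. Percent scavenged = (1 − Abs_detect/Abs_ref) × 100, plotted against incubation time.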

Assay [5] deals with Radical scavenging activity. Put plainly: Antioxidant activity assessed as DPPH radical scavenging activity measured up to 300 mins. Type of assay: functional. The procedure, abridged:
as §1
In general terms: DPPH is a stable violet radical that fades when it is reduced.

Assay [6] is described as follows: Antioxidant activity assessed as protection against […]-induced oxidation of DNA […]. The format is functional.

SMILES strings stand for the structures. pIC50: −log10 of the molar value. The source made the active and inactive calls. No cut-off for these calls is given here.

Turning to `Cc1coc2c(O)c3oc(=O)cc(C)c3cc12`, the result in assay [1], in assay [2], in assay [3] and in assay [6] was Active. The pIC50 (in general, the IC50 on a negative log10 scale, so that one unit is a factor of ten) in assay [4] was 3.77; in assay [5] it was 3.93.

Turning to `Cc1cc(=O)oc2c(O)c3occc3cc12`, the result in assay [1], in assay [2], in assay [3] and in assay [6] was Active. The pIC50 was 3.76 in assay [4] and 4.09 in assay [5].

For the compound `O=c1ccc2cc3ccoc3c(O)c2o1` [XANTHOTOXOL], the result in assay [1], in assay [2], in assay [3] and in assay [6] was Active. Moreover, the pIC50 was 3.73 in assay [4] and 4.16 in assay [5].
